Many of the other results were omitted from the sample, so hits are more common in it than they were.
HSF1 inhib – HSF1 inhibition; activity change, negative = inhibition, % at 7.5 µM (by protocol); actives 0.77% (n = 300,000); NIH3T3-HGL HSE-luciferase, MG132-induced, luminescence 8 h; stronger effect = lower value;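 active means more than half of replicate wells show activity change below -50%, luminescence cut by over half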;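 further: luciferase reports HSF-1 transcriptional activity via heat shock element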
T cruzi inh – T. cruzi replication inhibition; T. cruzi beta-gal in NIH3T3, luminescence, 90 h; inhibition, % (concentration not given with the values); actives 1.4% (n = 300,000); AID 1885;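 active means mean inhibition across valid replicates above about 55%, limit read from the data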;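 further: signal also drops with host cell toxicity which is not excluded here; higher percent means less beta-gal luminescence so fewer parasites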
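Assay system: NIH/3T3 fibroblasts plus reporter T. cruzi. Amount: NIH/3T3 cells, 5,000 per well. Buffer or medium: DMEM, 2% fetal bovine serum. Doses: compound pinned at 50 nL/well, DMSO. Schedule: ≥90 h infection period, 3 h prior cell attachment. Signal: luminescent β-galactosidase signal after 60 min lysis. Read-out: parasite load inhibition, %.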
Hsp70 activator – transcriptional activators of Hsp70. HeLa Hsp70 promoter luciferase reporter, luminescence; scaled: vehicle 0, proteasome-inhibitor control 100%. activation, % at 10 µM. actives 0.04% (n = 200,000);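 active means activation above the mean across all tested compounds plus 3 SD, cutoff set per campaign, cut at about 5.5% in these data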
L major viab – Leishmania major promastigote growth inhibition; Leishmania major promastigotes, resazurin fluorescence viability; inhibition, % at 10 µM; actives 9% (n = 200,000); AID 1063; in the data active means inhibition above about 50%;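 further: promastigotes grown with compound for 44 hours at 28 °C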
HSF-1 act – increases HSF-1 driven luciferase reporter signal; NIH3T3-HGL HSF-1 luciferase reporter, MG132, 8 h; 100% = twice DMSO control signal; activation, % at 9 µM; actives 1.7% (n = 300,000); AID 504408;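 active means mean replicate activation of at least 50% with a set share of replicates each reaching 50%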
Hits are given with their value.

Screening CCOc1ccc(NC(=S)N/N=C(\C)Cc2ccc(OC)cc2)cc1 returned HSF1 inhib inactive, T cruzi inh inactive, Hsp70 activator inactive, L major viab 61.9 and HSF-1 act inactive.
O=C(c1cc(-c2ccccn2)nc2c(Cl)cccc12)N1CCN(S(=O)(=O)c2ccccc2)CC1 was read as HSF1 inhib inactive, T cruzi inh inactive, Hsp70 activator inactive, L major viab 80.7 and HSF-1 act inactive.
CC1CC2(CCCCC2)Nc2ccc3ccccc3c21 (stereo not given) was read as HSF1 inhib inactive, T cruzi inh inactive, Hsp70 activator inactive, L major viab inactive and HSF-1 act 58.
`COc1cccc(C(NC(C)=O)c2ccc3cccnc3c2O)c1` (stereo not given) gave HSF1 inhib inactive, T cruzi inh 57 and HSF-1 act inactive.
`CC(C)N1CCN(Cc2cccc(-n3cccn3)c2)CC1CCO` (stereo not given) gave HSF1 inhib inactive, T cruzi inh inactive, Hsp70 activator inactive, L major viab inactive and HSF-1 act inactive.
For Cc1nc2ccc(Cl)cc2nc1C the results were HSF1 inhib inactive, T cruzi inh inactive and HSF-1 act inactive.
CCOC(=O)C1CCN(C(c2cccnc2)c2c(NC(=O)c3ccco3)sc(C)c2C)CC1 (stereo not given) was read as HSF1 inhib inactive, T cruzi inh 65, Hsp70 activator inactive, L major viab 93 and HSF-1 act inactive.
`Cc1ccsc1/C=N/NC(=O)c1ccc2ccccc2c1` gave HSF1 inhib inactive, T cruzi inh inactive and HSF-1 act inactive.
For O=C(COC(=O)C1CCC1)Nc1ccc(Oc2ccccc2)cc1 the results were HSF1 inhib inactive, T cruzi inh inactive, Hsp70 activator inactive, L major viab 67 and HSF-1 act 52.
COc1ccc(CNC(=O)c2c(O)c3cc(OC)c(OC)cc3[nH]c2=O)cc1OC was read as HSF1 inhib inactive, T cruzi inh inactive and HSF-1 act inactive.
Screening Cc1ccc(-c2nc3ccc([N+](=O)[O-])cc3[nH]2)cc1 returned HSF1 inhib inactive, T cruzi inh inactive, Hsp70 activator inactive, L major viab inactive and HSF-1 act 60.7.
Screening CCCCn1c(N)c(N(CC)C(=O)CSCC(=O)Nc2ccc(OC)cc2)c(=O)[nH]c1=O returned HSF1 inhib inactive, T cruzi inh inactive and HSF-1 act inactive.
For N#Cc1ccc(CN2CCN(CC(=O)NCCc3ccc(Cl)cc3Cl)CC2)cc1 the results were HSF1 inhib inactive, T cruzi inh inactive and HSF-1 act inactive.
Screening Cc1oc(-c2ccc(Cl)cc2)nc1CN1CCC(C(=O)NCCCN2CCOCC2)CC1 returned HSF1 inhib inactive, T cruzi inh inactive, Hsp70 activator inactive, L major viab 101 and HSF-1 act inactive.
For COc1ccc(NC(=O)CN(C)C(=O)c2ccc3[nH]c4c(c3c2)CC(C)CC4)cc1 (stereo not given) the results were HSF1 inhib inactive, T cruzi inh inactive and HSF-1 act inactive.
`Cn1ncc(Br)c1NC(=O)Nc1ccccc1` gave HSF1 inhib inactive, T cruzi inh inactive and HSF-1 act inactive.
Screening O=C(Nc1ccc(S(=O)(=O)N2CCOCC2)cc1)c1ccc([N+](=O)[O-])s1 returned HSF1 inhib inactive, T cruzi inh 72 and HSF-1 act inactive.
For COc1ccc(OC)c(S(=O)(=O)N2CCC(C(=O)NC3CCCC3)CC2)c1 the results were HSF1 inhib inactive, T cruzi inh inactive and HSF-1 act inactive.
For CCN(CC)c1nc(SCCOC(=O)Nc2ccccc2)nc(N(CC)CC)n1 the results were HSF1 inhib inactive, T cruzi inh 68, Hsp70 activator inactive, L major viab inactive and HSF-1 act inactive.
Screening COc1cccc(CCc2nnc(CCC(=O)N3CCN(Cc4ccccn4)CC3)o2)c1 returned HSF1 inhib inactive, T cruzi inh inactive, Hsp70 activator inactive, L major viab inactive and HSF-1 act inactive.
For Cc1ccc(NC(=O)CN2CCN(S(=O)(=O)c3cccs3)CC2)cc1S(=O)(=O)N(C)C the results were HSF1 inhib inactive, T cruzi inh inactive, Hsp70 activator inactive, L major viab inactive and HSF-1 act inactive.
Cc1ncoc1C(=O)N1CCCC(C(=O)c2ccc(C(F)(F)F)cc2)C1 (stereo not given) was read as HSF1 inhib inactive, T cruzi inh inactive, Hsp70 activator inactive, L major viab inactive and HSF-1 act inactive.
O=[N+]([O-])c1ccc(Cl)cc1Sc1cccc2cccnc12 was read as HSF1 inhib inactive, T cruzi inh inactive, Hsp70 activator inactive, L major viab inactive and HSF-1 act inactive.
Screening Cc1cc(C)c(S(=O)(=O)ON2C(=O)c3ccccc3C2=O)cc1C returned HSF1 inhib inactive, T cruzi inh inactive, Hsp70 activator inactive, L major viab inactive and HSF-1 act 62.3.
`CC1CN(CC(O)COC2CCC(C(C)(C)C)CC2)CC(C)O1` (stereo not given) gave HSF1 inhib inactive, T cruzi inh inactive, Hsp70 activator inactive, L major viab 89.8 and HSF-1 act inactive.
CCC(=O)Nc1ccc(NC(=O)c2ccco2)c(OC)c1 was read as HSF1 inhib inactive, T cruzi inh inactive, Hsp70 activator inactive, L major viab inactive and HSF-1 act inactive.
Screening Nc1nnc(SCC(=O)Nc2sc3c(c2C(=O)c2ccccc2)CCCC3)s1 returned HSF1 inhib inactive, T cruzi inh inactive, Hsp70 activator inactive, L major viab 57 and HSF-1 act inactive.
For CCOC(=O)c1ccc(NC(=S)N2CCN(S(C)(=O)=O)CC2)cc1 the results were HSF1 inhib inactive, T cruzi inh inactive, Hsp70 activator inactive, L major viab inactive and HSF-1 act inactive.
Cc1ccc(CNC(=O)C2CCCN(c3nc4ccsc4c(=O)s3)C2)cc1 (stereo not given) was read as HSF1 inhib inactive, T cruzi inh inactive, Hsp70 activator inactive, L major viab inactive and HSF-1 act inactive.
`COc1ccc(C(=O)CSc2nnc(CN3CCCCC3)n2-c2ccc(F)cc2)cc1OC` gave HSF1 inhib inactive, T cruzi inh inactive, Hsp70 activator inactive, L major viab 90.1 and HSF-1 act inactive.
Screening Clc1cc(Br)ccc1OCCCn1ccnc1 returned HSF1 inhib inactive, T cruzi inh inactive, Hsp70 activator inactive, L major viab 97.0 and HSF-1 act inactive.
`CCOC(=O)N1CCC(NC(=O)CN2C(=O)CSc3nc(C)cc(C)c32)CC1` gave HSF1 inhib -71, T cruzi inh inactive, Hsp70 activator inactive, L major viab inactive and HSF-1 act inactive.
Screening O=C(Nc1ccc(Cl)c([N+](=O)[O-])c1)c1ccncc1 returned HSF1 inhib inactive, T cruzi inh inactive, Hsp70 activator inactive, L major viab inactive and HSF-1 act inactive.
O=C(Nc1ccc(F)cc1F)c1cc2nc3c(c(C(F)(F)F)n2n1)CCCC3 was read as HSF1 inhib -55, T cruzi inh inactive, Hsp70 activator inactive, L major viab inactive and HSF-1 act inactive.
`c1ccc(-c2nn[nH]n2)nc1` gave HSF1 inhib -59.2, T cruzi inh inactive and HSF-1 act inactive.
For Cc1cccc(N2CCN(C(=O)c3ccc(Cl)c(NC4=NC5CS(=O)(=O)CC5S4)c3)CC2C)c1 (stereo not given) the results were HSF1 inhib inactive, T cruzi inh inactive and HSF-1 act inactive.

Screens deposited in PubChem BioAssay by several laboratories.
